What was measured:
Rattus norvegicus [1] = organism: Rattus norvegicus; test: Ability to inhibit the K+-induced release of [3H]acetylcholine in normal striatal slices at 30 uM; assay type: functional; design: scale not given: the % may be the effect or the level left
Summary of the method: (§1)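 Striatal slices in Krebs–Ringer bicarbonate with 0.6 mM ascorbic acid, 0.03 mM Na2EDTA and 11 mM glucose, gassed 95% O2/5% CO2, labelled 20 min with [3H]choline, then superfused at 0.5 mL/min. At 55 min, 12.5 mM K+ (Na+ lowered equimolarly) was applied for 10 min, with drug present from 10 min before. Scintillation counting gave fractional tritium release above spontaneous outflow, expressed as % of drug-free control.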

Rattus norvegicus [2] = organism: Rattus norvegicus; test: Ability to inhibit the K+-induced release of [3H]Acetylcholine in dopamine depleted striatal slices at 30 uM; assay type: functional; design: scale not given: the % may be the effect or the level left; summary of the method: as §1
Rattus norvegicus [3] = organism: Rattus norvegicus; test: Ability to inhibit the K+-induced release of [3H]acetylcholine in normal striatal slices at 1 uM; assay type: functional; design: scale not given: the % may be the effect or the level left
Summary of the method: (§2)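 Striatal slices in Krebs–Ringer bicarbonate with 0.6 mM ascorbic acid, 0.03 mM Na₂EDTA and 11 mM glucose, gassed with 95% O₂/5% CO₂. Slices were labelled 20 min with [³H]choline, then superfused at 0.5 mL/min. Drug was added 10 min before and during 12.5 mM K⁺ (Na⁺-compensated) for 10 min. K⁺-evoked fractional tritium release above baseline is given as % of drug-free control, ±SEM.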

Rattus norvegicus [4] = organism: Rattus norvegicus; test: Inhibition of stimulation of [3H]- acetylcholine release in rat striatal tissue; assay type: functional, Striatum; summary of the method: as §1
Rattus norvegicus [5] = organism: Rattus norvegicus; test: Ability to inhibit the K+-induced release of [3H]acetylcholine in dopamine depleted striatal slices at 0.1 uM; assay type: functional; design: scale not given: the % may be the effect or the level left; summary of the method: as §2
Rattus norvegicus [6] = organism: Rattus norvegicus; test: Ability to inhibit the K+-induced release of [3H]acetylcholine in normal striatal slices at 0.1 uM; assay type: functional; design: scale not given: the % may be the effect or the level left; summary of the method: as §2
Rattus norvegicus [7] = organism: Rattus norvegicus; test: Ability to inhibit the K+-induced release of [3H]Acetylcholine in normal striatal slices at 60 uM; assay type: functional; design: scale not given: the % may be the effect or the level left; summary of the method: as §2

## C[S+](C)CC(O)c1ccc(O)c(O)c1.[I-] (stereo not given)
Rattus norvegicus [1]
  Control: 113%

## C[Se]CCc1ccc(O)c(O)c1
Rattus norvegicus [1]
  Control: 95%

## C[Se+](C)CCc1ccc(O)c(O)c1.[I-]
Rattus norvegicus [1]
  Control: 57%
Rattus norvegicus [2]
  Control: 47%

## C[S+](C)CCc1ccc(O)c(O)c1.[I-]
Rattus norvegicus [1]
  Control: 50%
Rattus norvegicus [2]
  Control: 61%

## CS(=O)(=O)CCc1ccc(O)c(O)c1
Rattus norvegicus [1]
  Control: 122%

## C[N+]1(C)CCc2cccc3c2[C@H]1Cc1ccc(O)c(O)c1-3
Rattus norvegicus [3]
  Control: 59%

## CSCCc1ccc(O)c(O)c1
Rattus norvegicus [1]
  Control: 82%
Rattus norvegicus [2]
  Control: 100%
Rattus norvegicus [4]
  Inhibition: 18%

## C[S+]([O-])CCc1ccc(O)c(O)c1 (stereo not given)
Rattus norvegicus [1]
  Control: 101%

## C[N+](C)(C)CCc1ccc(O)c(O)c1.[I-]
Rattus norvegicus [1]
  Control: 52%
Rattus norvegicus [2]
  Control: 53%

## CN1CCc2cccc3c2[C@H]1Cc1ccc(O)c(O)c1-3 [APOMORPHINE]
Rattus norvegicus [5]
  Control: 56%
Rattus norvegicus [6]
  Control: 60%

## NCCc1ccc(O)c(O)c1 [DOPAMINE]
Rattus norvegicus [1]
  Control: 40%
Rattus norvegicus [3]
  Control: 70%

## NC[C@H](O)c1ccc(O)c(O)c1 [NOREPINEPHRINE]
Rattus norvegicus [1]
  Control: 101%
Rattus norvegicus [7]
  Control: 85%

Reference: ChEMBL document CHEMBL1123911, “Dopamine agonists: effects of charged and uncharged analogues of dopamine” (1987)
